According to ChEMBL document CHEMBL1148609, “Orally active purine-based inhibitors of the heat shock protein 90” (J Med Chem, 2006):
Active and inactive are the calls of the source. The rule behind the calls is not given here.

Key:
Mus musculus [1] = experiment: Degradation of pHER2 in murine N87 xenograft model at (2*200 mg/kg/day), po; format: functional, organism-based
Procedure, shortened: (§1)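 Mice bearing N87 gastric tumor xenografts (high HER-2) given the H3PO4 salt orally at 2 × 200 or 2 × 100 mg/kg/day for 3 days. Reference arm received 17-AAG ip at 90 mg/kg once daily. Animals sacrificed 24 h after the last dose and client proteins in tumor lysates assessed by Western blot.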

Mus musculus [2] = experiment: Upregulation of Hsp70 in murine N87 xenograft model at (2*200 mg/kg/day), po; format: functional, organism-based
[3] = Cmax in BALB/c mice at 100 mg/kg, po; format: ADME, organism-based; design: dose 100 mg/kg, route oral; settings: mouse, in vivo
Procedure, shortened: (§2)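 Balb/C mice, three dosed orally by gavage (5-20 mL/kg) and three intravenously; H3PO4 salts formulated as a phosphatidylcholine/water dispersion. Six blood samples collected, the last 4 h postdose. Plasma levels measured by HPLC (detection limit 0.5 µg/mL).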

[4] = Half life in BALB/c mice at 10 mg/kg, iv; format: ADME, organism-based; design: dose 10 mg/kg, route intravenous; settings: mouse, in vivo; procedure, shortened: as §2
Mus musculus [5] = experiment: Degradation of pAKT in murine N87 xenograft model at (2*200 mg/kg/day), po; format: functional, organism-based; procedure, shortened: as §1
[6] = (§3) Bioavailability in BALB/c mice at 100 mg/kg, po; format: ADME, organism-based; settings: BALB/c, mouse, in vivo; procedure, shortened: as §2
Mus musculus [7] = experiment: Degradation of pRaf in murine N87 xenograft model at (2*200 mg/kg/day), po; format: functional, organism-based; procedure, shortened: as §1
[8] = Tmax in BALB/c mice at 100 mg/kg, po; format: ADME, organism-based; design: dose 100 mg/kg, route oral; settings: mouse, in vivo; procedure, shortened: as §2
Mus musculus [9] = experiment: Tumor growth inhibition in murine xenograft model using N87 stomach cancer cell line at 200 mg/kg/day, po; format: functional, organism-based; settings: NCI-N87
Procedure, shortened: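 Female nu/nu athymic mice, 6-8 weeks old, implanted sc in the flank with N87 tumor fragments (~2 mm³) or 5 × 10⁶ cells. Established tumors of 50-200 mm³ used, n = 6-10 per group. H3PO4 salt given orally at 1 × 200 or 2 × 100 mg/kg/day, 5 days/week; vehicle-dosed controls. Caliper volumes (l × w²)/2 taken twice weekly.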

[10] = Clearance in BALB/c mice at 10 mg/kg, iv; format: ADME, organism-based; design: dose 10 mg/kg, route intravenous; settings: mouse, in vivo; procedure, shortened: as §2
Mus musculus [11] = experiment: Degradation of HER2 in murine N87 xenograft model at (2*200 mg/kg/day), po; format: functional, organism-based; procedure, shortened: as §1
Mus musculus [12] = experiment: Degradation of PI3K in murine N87 xenograft model at (2*200 mg/kg/day), po; format: functional, organism-based; procedure, shortened: as §1
[13] = (§4) AUC in BALB/c mice at 100 mg/kg, po; format: ADME, organism-based, Plasma; design: dose 100 mg/kg, route oral; settings: BALB/c, mouse, plasma; procedure, shortened: as §2
[14] = Half life in BALB/c mice at 100 mg/kg, po; format: ADME, organism-based; design: dose 100 mg/kg, route oral; settings: mouse, in vivo; procedure, shortened: as §2
[15] = Volume of distribution in BALB/c mice at 10 mg/kg, iv; format: ADME, organism-based; design: dose 10 mg/kg, route intravenous; settings: mouse, in vivo, read-out: Vdss; procedure, shortened: as §2
MCF7 = experiment: Growth inhibition in breast cancer MCF7 cell line by MTS assay; format: functional, cell-based; settings: Homo sapiens
Procedure, shortened: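 MCF-7 breast cancer cells exposed to compound for 5 days, then MTS added and formazan read at 490 nm. […] Values are the mean of at least three independent observations.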

Mus musculus [16] = experiment: Upregulation of Hsp70 in A549 tumor xenograft at 200 mg/kg, po; format: functional, organism-based; design: dose 200 mg/kg
Procedure, shortened: (§5)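 Female nu/nu athymic mice (6-8 weeks old) carrying subcutaneous A549 lung cancer xenografts received a single oral gavage dose of the H₃PO₄ salt (200 mg/kg), formulated as a phosphatidylcholine/water dispersion. Mice were sacrificed at 6, 24 or 48 h, and tumors were harvested. HER-2, pHER-2, pAKT, pRaf and Hsp70 levels were assessed by Western blot.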

A549 = experiment: Degradation of pHER2 in A549 tumor xenograft at 200 mg/kg, po; format: functional, organism-based; design: dose 200 mg/kg; settings: Mus musculus; procedure, shortened: as §5
Mus musculus [17] = experiment: Degradation of HER2 in A549 tumor xenograft at 200 mg/kg, po; format: functional, organism-based; design: dose 200 mg/kg; procedure, shortened: as §5
[18] = biological target: Heat shock protein HSP 90-alpha (Homo sapiens) (UniProt P07900); experiment: Hsp90 inhibition measured as HER-2 degradation in MCF-7 cells
Mus musculus [19] = experiment: Degradation of pAKT in A549 tumor xenograft at 200 mg/kg, po; format: functional, organism-based; design: dose 200 mg/kg; procedure, shortened: as §5
Mus musculus [20] = experiment: Degradation of pRaf in A549 tumor xenograft at 200 mg/kg, po; format: functional, organism-based; design: dose 200 mg/kg; procedure, shortened: as §5
Mus musculus [21] = experiment: as §3; format: ADME, organism-based; settings: in vivo; procedure, shortened: as §2
Mus musculus [22] = experiment: as §4; format: ADME, organism-based, Plasma; design: dose 100 mg/kg, route oral; settings: in vivo; procedure, shortened: as §2

## COc1ccc(I)c(Sc2nc3c(N)ncnc3n2CCCNC(C)C)c1
Mus musculus [1]
  Activity: Active
Mus musculus [2]
  Activity: Active
[3]
  Cmax: 4700 ng/mL
[4]
  half-life: 4.2 h
Mus musculus [5]
  Activity: Active
[6]
  bioavailability: 55%
Mus musculus [7]
  Activity: Active
[8]
  Tmax: 0.5 h
Mus musculus [9]
  Activity: Active
[10]
  clearance: 62 mL/min/kg
Mus musculus [11]
  Activity: Active
Mus musculus [12]
  Activity: inactive
[13]
  AUC: 7500 ng·h/mL
[14]
  half-life: 1.5 h
[15]
  Vd: 22 L/kg
MCF7
  IC50: 600 nM

## C#CCCCn1c(Sc2cc(OC)ccc2I)nc2c(N)ncnc21
MCF7
  IC50: 700 nM

## C#CCCCn1c(Sc2cc(OC)c(OC)c(OC)c2Cl)nc2c(N)nc(F)nc21
MCF7
  IC50: 1200 nM

## COc1ccc(I)c(Sc2nc3c(N)ncnc3n2CCNCC(C)(C)C)c1
Mus musculus [9]
  Activity: Active
MCF7
  IC50: 500 nM

## COc1ccc(I)c(Sc2nc3c(N)ncnc3n2CCNCC(C)C)c1
Mus musculus [16]
  Activity: Active
A549
  Activity: Active
Mus musculus [17]
  Activity: Active
[18]
  IC50: 100 nM
MCF7
  IC50: 200 nM
Mus musculus [19]
  Activity: Active
Mus musculus [20]
  Activity: Active

## COc1ccc(I)c(Sc2nc3c(N)ncnc3n2CCCNC(C)(C)C)c1
MCF7
  IC50: 200 nM

## CCC(C)NCCCn1c(Sc2cc(OC)ccc2I)nc2c(N)ncnc21 (stereo not drawn)
[3]
  Cmax: 4800 ng/mL
[4]
  half-life: 1.3 h
Mus musculus [21]
  F: 28%
[8]
  Tmax: 0.5 h
Mus musculus [9]
  Activity: Active
Mus musculus [22]
  AUC: 380 µg·min/mL
[14]
  half-life: 0.7 h
[15]
  Vd: 3.4 L/kg
MCF7
  IC50: 200 nM

## CCC(CC)NCCCn1c(Sc2cc(OC)ccc2I)nc2c(N)ncnc21
MCF7
  IC50: 200 nM
